In ChEMBL document CHEMBL1137758, “Biphenyl C-cyclopropylalkylamides: New scaffolds for targeting estrogen receptor beta” (Bioorg Med Chem Lett, 2009):
pIC50: −log10 of the molar value. Calls of active or inactive are those of the source. No cut-off for these calls is given here.

Assays:
[1] = Selectivity for ERalpha over ERbeta
[2] = Selectivity for ERbeta over ERalpha
[3] = target: T1, Estrogen receptor (Homo sapiens) (UniProt P03372); assay: Displacement of fluorescein-labeled estradiol from human recombinant ERalpha at 0.2 uM by fluorescence polarization assay
T1 sequence (whole entry): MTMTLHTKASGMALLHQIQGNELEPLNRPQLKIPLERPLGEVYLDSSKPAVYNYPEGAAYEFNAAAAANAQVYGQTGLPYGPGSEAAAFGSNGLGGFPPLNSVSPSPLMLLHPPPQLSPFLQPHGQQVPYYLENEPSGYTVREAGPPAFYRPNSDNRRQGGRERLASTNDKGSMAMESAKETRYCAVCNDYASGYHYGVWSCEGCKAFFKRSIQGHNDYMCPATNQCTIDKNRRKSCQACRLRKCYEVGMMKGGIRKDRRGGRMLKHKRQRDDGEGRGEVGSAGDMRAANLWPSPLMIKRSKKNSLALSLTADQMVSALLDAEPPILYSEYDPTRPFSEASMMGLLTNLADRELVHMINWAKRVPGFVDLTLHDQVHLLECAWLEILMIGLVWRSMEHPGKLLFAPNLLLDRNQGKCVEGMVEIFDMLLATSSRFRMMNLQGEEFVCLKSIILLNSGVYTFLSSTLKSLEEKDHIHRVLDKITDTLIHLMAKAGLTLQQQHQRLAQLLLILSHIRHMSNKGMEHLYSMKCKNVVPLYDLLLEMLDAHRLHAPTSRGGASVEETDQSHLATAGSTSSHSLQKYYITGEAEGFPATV

Estrogen receptor beta [4] = target: T2, Estrogen receptor beta (Homo sapiens, UniProt Q92731); assay: Displacement of fluorescein-labeled estradiol from human recombinant ERbeta at 0.2 uM by fluorescence polarization assay
T2 sequence (Q92731 whole entry): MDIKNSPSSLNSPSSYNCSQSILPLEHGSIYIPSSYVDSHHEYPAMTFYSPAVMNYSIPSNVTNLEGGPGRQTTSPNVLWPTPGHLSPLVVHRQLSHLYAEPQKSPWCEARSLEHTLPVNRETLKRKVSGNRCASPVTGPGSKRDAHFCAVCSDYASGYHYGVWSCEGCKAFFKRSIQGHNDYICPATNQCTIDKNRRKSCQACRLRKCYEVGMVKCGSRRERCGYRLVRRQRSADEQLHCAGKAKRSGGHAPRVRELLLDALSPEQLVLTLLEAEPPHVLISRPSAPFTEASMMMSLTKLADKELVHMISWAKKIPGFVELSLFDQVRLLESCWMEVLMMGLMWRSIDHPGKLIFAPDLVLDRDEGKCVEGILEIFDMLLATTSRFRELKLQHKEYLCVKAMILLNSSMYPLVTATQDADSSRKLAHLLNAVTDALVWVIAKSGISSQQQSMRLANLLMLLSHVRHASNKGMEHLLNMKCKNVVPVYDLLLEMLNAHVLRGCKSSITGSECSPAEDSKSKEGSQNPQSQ

Estrogen receptor beta [5] = target: T2, Estrogen receptor beta; assay: Displacement of fluorescein-labeled estradiol from human recombinant ERbeta at 5 uM by fluorescence polarization assay
[6] = target: T1, Estrogen receptor (Homo sapiens); assay: Displacement of fluorescein-labeled estradiol from human recombinant ERalpha at 5 uM by fluorescence polarization assay
[7] = target: T1, Estrogen receptor (Homo sapiens); assay: Displacement of fluorescein-labeled estradiol from human recombinant ERalpha at 1 uM by fluorescence polarization assay
Estrogen receptor beta [8] = target: T2, Estrogen receptor beta; assay: Displacement of fluorescein-labeled estradiol from human recombinant ERbeta at 1 uM by fluorescence polarization assay
MCF7 [9] = assay: cells; conditions: Homo sapiens, MCF7, 144 h
Estrogen receptor beta [10] = target: T2, Estrogen receptor beta; assay: Displacement of fluorescein-labeled estradiol from human recombinant ERbeta by fluorescence polarization assay
Outline: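 ER (15 nM) was incubated with Fluormone ES2 (1 nM) and serially diluted compound in DMSO (1% v/v) in duplicate. Polarization was read after 2 h (ex 485/em 530 nm). […] Values are means of three experiments.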

MCF7 [11] = assay: Cytotoxicity against estradiol-stimulated human MCF7 cells expressing ERalpha and ERbeta at 25 uM after 6 days by MTS assay; type: functional, cell-based
Outline: (§1)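 MCF-7 cells (an earlier passage expressing ERα and ERβ, or the later-passage ATCC variant expressing only ERα) were seeded at 4×10^3 cells/well in phenol red-free RPMI-1640 with 10% charcoal-dextran stripped FBS and left to adhere overnight. […] MTS/PMS read-out was A490 minus A630 after 2 h. Day-0 cells were set to 0% growth and E2-stimulated day-6 growth to 100%.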

MDA-MB-231 [12] = assay: Cytotoxicity against estrogen receptor deficient human MDA-MB-231 cells at 25 uM after 72 hrs by MTS assay; type: functional, cell-based
Outline: (§2)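 Cells were plated at 1×10^3 cells/well in phenol red-free RPMI-1640 with 10% FBS and left to adhere 72 h. Agents were given over 3.2 nM to 50 µM for 72 h. Cell density was read by MTS dye reduction, A490 with A630 background subtracted.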

Estrogen receptor = target: T3, Estrogen receptor (Homo sapiens, UniProt P03372); assay: Displacement of fluorescein-labeled estradiol from human recombinant ERalpha by fluorescence polarization assay; conditions: for pIC50: read-out: IC50
T3 sequence (P03372 whole entry): T1 sequence (whole entry)

MCF7 [13] = assay: Cytotoxicity against estradiol-stimulated human MCF7 cells expressing ERalpha at 25 uM after 6 days by MTS assay; type: functional, cell-based; outline: as §1
MCF7 [14] = assay: cells; conditions: Homo sapiens, MCF7, 144 h; remark: listed apart in the source
MDA-MB-231 [15] = assay: Growth inhibition of estrogen receptor deficient human MDA-MB-231 cells at 3.2 nM to 50 uM after 72 hrs by MTS assay; type: functional, cell-based; outline: as §2

Row | Compound | Activity [3] | Activity (Estrogen receptor beta [4]) | Activity (Estrogen receptor beta [5]) | Activity [6] | Activity [7] | Activity (Estrogen receptor beta [8]) | further results
1 | CCCc1c(-c2ccc(O)cc2)nn(-c2ccc(O)cc2)c1-c1ccc(O)cc1 | – | – | – | – | – | – | fold change (FC) [1]: 410
2 | Cc1cc(-c2ccc(O)c(F)c2)ccc1/C=N/O | – | – | – | – | – | – | fold change (FC) [2]: 43
3 | C=C(CCCC)[C@@H](NC(=O)c1ccc(C(=O)OC)cc1)c1ccccc1 | 21% | -9% | 5% | 37% | 24% | -7% | –
4 | C=C(CCCC)[C@@H](NC(=O)c1cccs1)c1ccccc1 | 67% | -1% | 8% | 54% | 40% | -3% | –
5 | CCCC[C@@H]1C[C@H]1[C@@H](NC(=O)c1ccco1)c1ccc(C(F)(F)F)cc1 | 6% | 0% | 22% | 57% | 15% | 2% | –
6 | CCCC[C@@H]1C[C@H]1[C@@H](NC(=O)c1ccco1)c1ccc(-c2ccccc2)cc1 | 58% | -2% | 13% | 54% | 57% | 0% | –
7 | CCC/C=C(\CCC)[C@@H](NC(=O)CCc1ccccc1)c1ccc(C(F)(F)F)cc1 | 56% | 8% | 17% | 67% | 31% | 13% | –
8 | CCCC[C@@H]1C[C@H]1[C@@H](NC(=O)c1ccco1)c1ccccc1 | 63% | 8% | 20% | 91% | 65% | 7% | –
9 | CCCC[C@@H]1C[C@H]1[C@@H](N)c1ccc(-c2ccc(O)cc2)cc1F.Cl (relative stereo) | – | – | – | – | – | – | GI50 (MCF7 [9]): 51.7 µM; pIC50 (Estrogen receptor beta [10]): 4.82; Activity (MCF7 [11]): Active; Activity (MDA-MB-231 [12]): Active; IC50 (Estrogen receptor): Not Active; Activity (MCF7 [13]): Active; GI50 (MCF7 [14]): 1.2 µM; growth inhibition (GI) (MDA-MB-231 [15]): inactive
10 | C=C(CCCC)[C@@H](NC(=O)c1ccccc1)c1ccccc1 | 58% | 2% | 9% | 67% | 70% | 3% | –
11 | CCCC[C@@H]1C[C@H]1[C@@H](NC(=O)c1ccccc1)c1ccc(-c2ccc(O)cc2)cc1F (relative stereo) | – | – | – | – | – | – | pIC50 (Estrogen receptor beta [10]): 5.69; Activity (MCF7 [11]): Active; Activity (MDA-MB-231 [12]): Active; pIC50 (Estrogen receptor): < 4.00; Activity (MCF7 [13]): Active; GI50 (MCF7 [14]): 4.1 µM; growth inhibition (GI) (MDA-MB-231 [15]): inactive
12 | CCCCCC/C=C(\C)[C@@H](NC(=O)c1cccnc1)c1ccc(-c2ccccc2)cc1 | 32% | -8% | 6% | 48% | 44% | -4% | –
13 | CCCC[C@@H]1C[C@H]1[C@@H](NC(=O)c1ccc(-c2ccccc2)cc1)c1ccc(-c2ccccc2)cc1 | 52% | 0% | 4% | -6% | 42% | 6% | –
14 | CCC/C=C(\CCC)[C@@H](NS(C)(=O)=O)c1ccccc1 | 48% | -3% | 17% | 56% | 39% | -4% | –
15 | O/N=C/c1ccc(-c2ccc(O)cc2)cc1F | – | – | – | – | – | – | pIC50 (Estrogen receptor beta [10]): 7.49; fold change (FC) [2]: 11; pIC50 (Estrogen receptor): 6.10
16 | CCC/C=C(\CCC)[C@@H](NC(=O)c1ccccc1)c1ccccc1 | 51% | 8% | 17% | 82% | 56% | 6% | –
17 | CCCC[C@@H]1C[C@H]1[C@@H](NC(=O)Cc1ccccc1)c1ccc(-c2ccccc2)cc1 | 47% | 2% | 14% | 28% | 33% | 8% | –
18 | CCC[C@@H]1C[C@@]1(CCC)[C@@H](NP(=O)(c1ccccc1)c1ccccc1)c1ccc(Cl)cc1 | 5% | 2% | -5% | -44% | 30% | -1% | –
19 | CCC/C=C(\CCC)[C@@H](NP(=O)(c1ccccc1)c1ccccc1)c1ccccc1 | 47% | 6% | 14% | 72% | 25% | 9% | –
20 | CCCC[C@@H]1C[C@H]1C(NC(=O)c1ccco1)c1ccc(C(=O)OC)cc1 (single isomer, unassigned) | 64% | 8% | 15% | 89% | 84% | 2% | –
21 | C=C(CCCC)[C@@H](NC(=O)c1ccc(C(F)(F)F)cc1)c1ccccc1 | -61% | -8% | 3% | 27% | 21% | -7% | –
22 | CCC/C=C(\CCC)[C@@H](NS(=O)(=O)c1ccc(C(F)(F)F)cc1)c1ccc(C(=O)OC)cc1 | 63% | 15% | 43% | 90% | 86% | 29% | –
23 | CCCC[C@@H]1C[C@H]1[C@@H](NC(=O)c1cccnc1)c1ccc(-c2ccccc2)cc1 | 64% | 2% | 10% | 53% | 63% | 2% | –
24 | CCCC[C@@H]1C[C@H]1C(NC(=O)c1cccs1)c1ccc(C(F)(F)F)cc1 (single isomer, unassigned) | 50% | 8% | 13% | 79% | 58% | 14% | –
25 | CCC/C=C(\CCC)[C@@H](NC(=O)c1cccs1)c1ccc(C(F)(F)F)cc1 | 43% | 9% | 19% | 73% | 31% | 12% | –
26 | CCC/C=C(\CCC)[C@@H](NC(=O)CC(C)C)c1ccccc1 | 69% | -4% | 22% | 110% | 84% | 3% | –
27 | O=C(c1ccc(OCCN2CCCCC2)cc1)c1c(-c2ccc(O)cc2)sc2cc(O)ccc12 | – | – | – | – | – | – | Activity (MCF7 [11]): Active; Activity (MDA-MB-231 [12]): Active; Activity (MCF7 [13]): Active; growth inhibition (GI) (MDA-MB-231 [15]): inactive
